Measured values taken from ChEMBL document CHEMBL4196136, “Chemical Constituents of Thai Citrus hystrix and Their Antiausterity Activity against the PANC-1 Human Pancreatic Cancer Cell Line” (J Nat Prod, 2018).
The source made the active and inactive calls. The calls are words filed in the database; no cut-off is given here.

What was measured:
PANC-1 [1] = test: Antiausteritic activity against human PANC1 cells in nutrient-deprived medium measured after 24 hrs by WST8 assay; format: functional
How it was run: (§1)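 Cells kept in DMEM with 10% FBS at 37 °C, 5% CO2. Seeded at 1.5 × 10^4 cells/well in DMEM for 24 h, washed twice with PBS, then exposed 24 h to serially diluted samples in DMEM or nutrient-deprived medium (NDM). Viability by WST-8 (3 h, A450) from three-well means. PC50 is the concentration killing 50% of cells in NDM without toxicity in DMEM.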

MIA PaCa-2 [2] = test: Antiausteritic activity against human MIAPaCa2 cells in nutrient-deprived medium measured after 24 hrs by WST8 assay; format: functional; how it was run: as §1
PSN1 [3] = test: Antiausteritic activity against human PSN1 cells in nutrient-deprived medium measured after 24 hrs by WST8 assay; format: functional; how it was run: as §1
PANC-1 [4] = test: Cytotoxicity against human PANC1 cells in DMEM measured after 24 hrs by WST8 assay; format: cell-based; settings: panc-1, 24 h; how it was run: as §1
MIA PaCa-2 [5] = test: Cytotoxicity against human MIAPaCa2 cells in DMEM measured after 24 hrs by WST8 assay; format: cell-based; settings: mia paca-2, 24 h; how it was run: as §1
PSN1 [6] = test: Cytotoxicity against human PSN1 cells in DMEM measured after 24 hrs by WST8 assay; format: cell-based; settings: psn1, 24 h; how it was run: as §1
PANC-1 [7] = test: Antiausteritic activity against human PANC1 cells in nutrient deprived medium assessed as induction of morphological changes at 6.25 to 25 uM after 24 hrs by ethidium bromide/acridine orange staining based microscopic method; format: functional, cell-based
How it was run: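 PANC-1 (2 × 10^5) seeded in 30 mm dishes overnight, washed twice with PBS, treated in NDM for 24 h in humidified CO2 incubator. Acridine orange/ethidium bromide double stain, 15 min in the dark. Fluorescence (red/green) and phase-contrast imaging at 20× objective.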

PANC-1 [8] = test: Antiausteritic activity against human PANC1 cells in nutrient deprived medium assessed as cell death at 25 uM after 24 hrs by ethidium bromide/acridine orange staining based microscopic method relative to control; format: functional
How it was run: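 PANC-1 cells seeded at 2 × 10^5 per 30 mm dish, attached overnight, PBS-washed twice, then exposed to compound in nutrient-deprived medium (NDM) for 24 h in humidified CO2 incubator. Acridine orange/ethidium bromide double stain added 15 min in dark; fluorescence (red/green) and phase-contrast images taken at 20× objective; red-fluorescing, morphologically altered cells scored as dead.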

PANC-1 [9] = test: Antiausteritic activity against human PANC1 cells in nutrient deprived medium assessed as cell shrinkage at 10 uM measured every 10 mins […] by phase contrast microscopic method; format: functional, cell-based
How it was run: (§2)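 PANC-1 (2 × 10^5) attached overnight in complete medium, washed twice with PBS, treated with 10 μM in NDM. Held in a stage-top incubator at 37 °C, 5% CO2. Phase-contrast images taken every 10 min for 24 h.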

PANC-1 [10] = test: Antiausteritic activity against human PANC1 cells in nutrient deprived medium assessed as plasma blebbing at 10 uM measured every 10 mins […] by phase contrast microscopic method; format: functional, cell-based; how it was run: as §2
PANC-1 [11] = test: Antiausteritic activity against human PANC1 cells in nutrient deprived medium assessed as cell death at 10 uM measured every 10 mins for 24 hrs by phase contrast microscopic method; format: functional, cell-based; how it was run: as §2
PANC-1 [12] = test: Antimigratory activity in human PANC1 cells in DMEM assessed as cell migration at 10 uM after 24 hrs by wound healing assay (reference value: 95%); format: functional
PANC-1 [13] = test: Inhibition of colony formation in human PANC1 cells in DMEM at 12.5 uM after 10 days by crystal violet staining based assay; format: functional, cell-based
How it was run: (§3)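 PANC-1 at 500 cells/well in DMEM, attached 24 h at 37 °C, 5% CO2. Treated with 12.5 or 25 μM in DMEM and grown 10 days. Cells washed with PBS, fixed with 4% formaldehyde, stained 15 min with crystal violet. Colony area measured; three replicates.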

PANC-1 [14] = test: Inhibition of colony formation in human PANC1 cells in DMEM at 25 uM after 10 days by crystal violet staining based assay relative to control; format: functional; settings: PANC-1, 240 h; how it was run: as §3
PANC-1 [15] = test: Reduction in total AKT expression in human PANC1 cells in nutrient deprived medium at up to 5 uM measured within 6 hrs by Western blot analysis; format: functional, cell-based
How it was run: (§4)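 PANC-1 cells treated in nutrient-deprived medium. Proteins resolved by SDS-PAGE and transferred to PVDF. Membranes blocked, washed in PBS with 0.1% Tween 20, and incubated overnight with primary antibodies against p-Akt, Akt, p-mTOR and mTOR. GAPDH served as loading control.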

Homo sapiens = species: Homo sapiens; test: Inhibition of AKT/mTOR signaling in human PANC1 cells in nutrient deprived medium assessed as effect on mTOR phosphorylation up to 5 uM measured within 6 hrs by Western blot analysis; format: cell-based; how it was run: as §4
PANC-1 [16] = test: Antiausteritic activity against human PANC1 cells in nutrient deprived medium assessed as disintegration of cell organelles at 10 uM measured every 10 mins for 24 hrs by phase contrast microscopic method; format: functional, cell-based; how it was run: as §2

## O=c1ccc2ccc(O)cc2o1 [UMBELLIFERONE]
PANC-1 [1]
  PC50: >100 µM
MIA PaCa-2 [2]
  PC50: >100 µM
PSN1 [3]
  PC50: >100 µM
PANC-1 [4]
  Activity: Non-Toxic
MIA PaCa-2 [5]
  Activity: Non-Toxic
PSN1 [6]
  Activity: Non-Toxic

## CC(C)=CCC/C(C)=C/COc1c2ccoc2cc2oc(=O)ccc12 [BERGAMOTTIN]
PANC-1 [1]
  Activity: Dose-dependent effect
  PC50: 4.6 µM
MIA PaCa-2 [2]
  Activity: Dose-dependent effect
  PC50: 2.2 µM
PSN1 [3]
  Activity: Dose-dependent effect
  PC50: 9.4 µM
PANC-1 [4]
  Activity: Non-Toxic
MIA PaCa-2 [5]
  Activity: Non-Toxic
PSN1 [6]
  Activity: Non-Toxic
PANC-1 [7]
  Activity: Active
PANC-1 [8]
  Activity: 100%
PANC-1 [9]
  Activity: Active
PANC-1 [10]
  Activity: Active
PANC-1 [11]
  Activity: Active
PANC-1 [12]
  Activity: 30%
PANC-1 [13]
  inhibition: Active
PANC-1 [14]
  inhibition at 25 µM: 100%
PANC-1 [15]
  Activity: Active
Homo sapiens
  inhibition: Active
PANC-1 [16]
  Activity: Active

## CC(C)=CCOc1c2ccoc2cc2oc(=O)ccc12 [ISOIMPERATORIN]
PANC-1 [1]
  PC50: 41.2 µM
MIA PaCa-2 [2]
  PC50: 37.2 µM
PSN1 [3]
  PC50: 41.7 µM
PANC-1 [4]
  Activity: Non-Toxic
MIA PaCa-2 [5]
  Activity: Non-Toxic
PSN1 [6]
  Activity: Non-Toxic

## COc1cc(C[C@H]2C(=O)OC[C@@H]2Cc2ccc(OC)c(OC)c2)ccc1O [ARCTIGENIN]
PANC-1 [1]
  PC50: 0.7 µM
MIA PaCa-2 [2]
  PC50: 1.9 µM
PSN1 [3]
  PC50: 0.7 µM

## CC1(C)O[C@H]1COc1c2ccoc2cc2oc(=O)ccc12 [OXYPEUCEDANIN]
PANC-1 [1]
  PC50: 76.5 µM
MIA PaCa-2 [2]
  PC50: 38 µM
PSN1 [3]
  PC50: 74.6 µM
PANC-1 [4]
  Activity: Non-Toxic
MIA PaCa-2 [5]
  Activity: Non-Toxic
PSN1 [6]
  Activity: Non-Toxic

## COC(C)(C)[C@H](O)CC/C(C)=C/COc1c2ccoc2cc2oc(=O)ccc12
PANC-1 [1]
  PC50: 37.8 µM
MIA PaCa-2 [2]
  PC50: 37.1 µM
PSN1 [3]
  PC50: 37.8 µM
PANC-1 [4]
  Activity: Non-Toxic
MIA PaCa-2 [5]
  Activity: Non-Toxic
PSN1 [6]
  Activity: Non-Toxic

## COC(C)(C)[C@H](O)COc1c2ccoc2cc2oc(=O)ccc12
PANC-1 [1]
  PC50: 89.6 µM
MIA PaCa-2 [2]
  PC50: 87 µM
PSN1 [3]
  PC50: 89.7 µM
PANC-1 [4]
  Activity: Non-Toxic
MIA PaCa-2 [5]
  Activity: Non-Toxic
PSN1 [6]
  Activity: Non-Toxic

## C/C(=C\COc1c2ccoc2cc2oc(=O)ccc12)CC[C@@H](O)C(C)(C)O
PANC-1 [1]
  PC50: 76.5 µM
MIA PaCa-2 [2]
  PC50: 49.4 µM
PSN1 [3]
  PC50: 76.1 µM
PANC-1 [4]
  Activity: Non-Toxic
MIA PaCa-2 [5]
  Activity: Non-Toxic
PSN1 [6]
  Activity: Non-Toxic

## C=C(C)[C@@H](O)COc1c2ccoc2cc2oc(=O)ccc12
PANC-1 [1]
  PC50: 86.6 µM
MIA PaCa-2 [2]
  PC50: >100 µM
PSN1 [3]
  PC50: >100 µM
PANC-1 [4]
  Activity: Non-Toxic
MIA PaCa-2 [5]
  Activity: Non-Toxic
PSN1 [6]
  Activity: Non-Toxic

## CO[C@@H](COc1c2ccoc2cc2oc(=O)ccc12)C(C)(C)O
PANC-1 [1]
  PC50: 18.8 µM
MIA PaCa-2 [2]
  PC50: 51.1 µM
PSN1 [3]
  PC50: 40.6 µM
PANC-1 [4]
  Activity: Non-Toxic
MIA PaCa-2 [5]
  Activity: Non-Toxic
PSN1 [6]
  Activity: Non-Toxic

## CC(C)(O)[C@H](O)COc1c2ccoc2cc2oc(=O)ccc12 [OXYPEUCEDANIN HYDRATE]
PANC-1 [1]
  PC50: 41.2 µM
MIA PaCa-2 [2]
  PC50: 79.4 µM
PSN1 [3]
  PC50: 89.7 µM
PANC-1 [4]
  Activity: Non-Toxic
MIA PaCa-2 [5]
  Activity: Non-Toxic
PSN1 [6]
  Activity: Non-Toxic
